According to ChEMBL document CHEMBL1156517, “Targeting thyroid hormone receptor-beta agonists to the liver reduces cholesterol and triglycerides and improves the therapeutic index” (Proc Natl Acad Sci U S A, 2007):
Calls of active or inactive are those of the source. The rule behind the calls is not given here.

How the values were obtained:
CYP3A = test: (§1) Activity of CYP3A in Sprague-Dawley rat liver microsome; format: ADME; conditions: Sprague-Dawley, liver microsomes
[1] = as §1; format: ADME; conditions: microsomes
Rattus norvegicus [2] = test: Toxicity in Sprague-Dawley rat assessed as suppression of thyroid hormone axis measured by decrease in total 3,5,3',5'-tetraiodo-L-thyronine level at 30 mg/kg, po after 7 weeks; format: organism-based; parameters: dose 30 mg/kg, route oral; conditions: in vivo, 1176 h
Rattus norvegicus [3] = test: Effect on malic enzyme mRNA expression in po dosed Sprague-Dawley rat liver; format: functional, organism-based; conditions: TDE = time-dependent effect
Summary of the method: (§2)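 Killed 3, 8 and 24 h post-dose under 2.5% isoflurane. Pituitary and thyroid snap-frozen; liver, heart, soleus, spleen and kidney freeze-clamped. mRNA by quantitative real-time PCR, expressed as fold-change vs vehicle.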

Hepatocyte = test: Cmax per10'6 cells in Sprague-Dawley rat hepatocytes at 10 uM; format: ADME, Liver; parameters: dose 10 uM
Summary of the method: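 Freshly isolated rat hepatocytes were incubated with compound. Intracellular levels of the active phosphonate were followed over time and expressed per 10⁶ cells, giving Cmax and tmax.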

Mus musculus [4] = test: Decrease in cholesterol level in LDLR deficient C57BL/6 mouse at 0.5 mg/kg/day once daily for 7 days; format: functional, organism-based
Rattus norvegicus [5] = test: Toxicity in Sprague-Dawley rat assessed as suppression of thyroid hormone axis measured by decrease in serum TSH level at 30 mg/kg, po after 7 weeks; format: organism-based; parameters: dose 30 mg/kg, route oral; conditions: in vivo, 1176 h
Mus musculus [6] = test: Reduction in plasma cholesterol level in diet-induced obese C57BL/6 mouse at 3 mg/kg/day, po; format: functional; parameters: scale not given: the % may be the effect or the level left
Summary of the method: (§3)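 Male C57BL/6 mice, about 4 weeks old, fed a high-fat diet (60% kcal fat) for about 170 days. Assigned to groups (n = 8) matched for cholesterol and body weight. Dosed orally once daily in 0.5% CMC/1% Lutrol F68 for 2 weeks. Baseline blood taken by tail nick. At end, cardiac-puncture blood used for cholesterol, TGs, glucose and thyroid hormones; liver weighed and hepatic TGs measured.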

Rattus norvegicus [7] = test: Effect on LDLR mRNA expression in po dosed Sprague-Dawley rat liver; format: functional, organism-based; conditions: TDE = time-dependent effect
Rattus norvegicus [8] = test: Effect on plasma fatty acid level in Sprague-Dawley rat at 50 mg/kg/day, po after 8 days; format: functional
Mus musculus [9] = test: Effect on hepatic LDLR mRNA level in diet-induced obese C57BL/6 mouse at 10 mg/kg, po after 3 hrs by RT-PCR; format: functional
Summary of the method: (§4)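 Single oral dose in male DIO mice: C57BL/6 mice, about 4 weeks old at start, fed a 60% fat (by kcal) diet for about 170 days. Hepatic LDLR mRNA read out at early time points (3 and 8 h) after dosing.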

Rattus norvegicus [10] = species: Rattus norvegicus; test: Reduction in plasma cholesterol level in cholesterol fed Sprague-Dawley rat; format: functional
[11] = Inhibition of CYP3A in Sprague-Dawley rat liver microsome at 10 uM; format: ADME; conditions: microsomes
Rattus norvegicus [12] = test: Effect on type 1 iodothyronine deiodinase mRNA expression in po dosed Sprague-Dawley rat liver; format: functional, organism-based; conditions: TDE = time-dependent effect; summary of the method: as §2
[13] = biological target: Thyroid hormone receptor alpha (Homo sapiens, UniProt P10827); test: Displacement of [125I]T3 from recombinant thyroid hormone receptor alpha expressed in sf9 cells by scintillation proximity assay
Thyroid hormone receptor alpha, sequence (P10827 whole entry): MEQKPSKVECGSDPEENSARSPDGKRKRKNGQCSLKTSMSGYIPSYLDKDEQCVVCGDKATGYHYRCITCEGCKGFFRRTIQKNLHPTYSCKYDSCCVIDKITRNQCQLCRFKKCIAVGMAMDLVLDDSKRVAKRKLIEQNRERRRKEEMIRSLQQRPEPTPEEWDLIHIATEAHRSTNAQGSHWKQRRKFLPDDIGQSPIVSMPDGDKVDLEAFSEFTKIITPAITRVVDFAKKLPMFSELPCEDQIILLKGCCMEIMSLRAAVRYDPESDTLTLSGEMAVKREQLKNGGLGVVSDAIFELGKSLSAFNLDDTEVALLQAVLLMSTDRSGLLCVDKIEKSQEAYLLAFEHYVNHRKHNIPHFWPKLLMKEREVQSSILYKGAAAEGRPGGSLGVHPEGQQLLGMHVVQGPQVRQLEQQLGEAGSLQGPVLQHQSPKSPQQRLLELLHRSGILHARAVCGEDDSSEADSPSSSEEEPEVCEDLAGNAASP

Rattus norvegicus [14] = test: Effect on body weight in Sprague-Dawley rat at 10 mg/kg/day, po after 8 days; format: functional
Rattus norvegicus [15] = test: Effect on fasting blood glucose level in Sprague-Dawley rat at 10 mg/kg/day, po after 8 days by oral glucose tolerance test; format: functional
Rattus norvegicus [16] = test: Effect on plasma insulin level in Sprague-Dawley rat at 10 mg/kg/day, po after 8 days; format: functional
[17] = Volume of distribution in Sprague-Dawley rat at 3 mg/kg, iv; format: ADME, organism-based; parameters: dose 3 mg/kg, route intravenous; conditions: in vivo
[18] = Clearance in Sprague-Dawley rat at 3 mg/kg, iv; format: ADME, organism-based; parameters: dose 3 mg/kg, route intravenous; conditions: in vivo
Summary of the method: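 Male SD rats received a single i.v. dose. Clearance and other PK parameters came from plasma concentration–time profiles of both the prodrug and the active phosphonate, values reported as mean ± SEM.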

Mus musculus [19] = test: Reduction in blood glucose level in po dosed diet-induced obese C57BL/6 mouse; format: functional, organism-based; summary of the method: as §3
Rattus norvegicus [20] = test: Toxicity in Sprague-Dawley rat assessed as suppression of thyroid hormone axis measured by decrease in TSH-beta mRNA level at 30 mg/kg, po after 7 weeks; format: organism-based; parameters: dose 30 mg/kg, route oral; conditions: in vivo, 1176 h
Summary of the method: (§5)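 Male SD rats (n = 5–6 per group; baseline group n = 8) given vehicle (0.5% CMC/1% Lutrol F68) or drug orally once daily. One group per cohort weighed and killed by decapitation without anesthesia after 1, 2, 4 and 7 weeks. Trunk-blood serum assayed for total/free T3 and T4; TSH by [125I] radioimmunoassay with magnetic separation. Pituitary TSHβ mRNA also measured.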

Rattus norvegicus [21] = test: Effect on SREBP-1c mRNA expression in po dosed Sprague-Dawley rat liver; format: functional, organism-based; conditions: TDE = time-dependent effect
Rattus norvegicus [22] = test: Effect on body weight in Sprague-Dawley rat at 1 mg/kg/day, po after 8 days; format: functional
Mus musculus [23] = test: Effect on hepatic LDLR mRNA level in wild-type C57BL/6 mouse at 5 mg/kg/day once daily for 7 days; format: functional
Mus musculus [24] = test: Decrease in body weight in diet-induced obese C57BL/6 mouse at 30 mg/kg/day, po; format: functional; parameters: scale not given: the % may be the effect or the level left
Mus musculus [25] = test: Decrease in liver weight in po dosed diet-induced obese C57BL/6 mouse after 14 days; format: functional; parameters: scale not given: the % may be the effect or the level left
Summary of the method: (§6)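 DIO mice were male C57BL/6 fed a 60%-fat (by kcal) diet from about 4 weeks of age for about 170 days. They were grouped (n = 8) to match cholesterol and body weight. Dosing was oral, once daily for 2 weeks, in 0.5% CMC/1% Lutrol F68. At kill, blood was taken by cardiac puncture for plasma TGs. The liver was removed and weighed, and hepatic TGs were measured.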

Rattus norvegicus [26] = test: Effect on fasting blood glucose level in Sprague-Dawley rat at 1 mg/kg/day, po after 8 days by oral glucose tolerance test; format: functional
Mus musculus [27] = test: Decrease in plasma triglyceride level in po dosed diet-induced obese C57BL/6 mouse after 14 days; format: functional; parameters: scale not given: the % may be the effect or the level left; summary of the method: as §6
Mus musculus [28] = test: Decrease in cholesterol level in LDLR deficient C57BL/6 mouse at 5 mg/kg/day once daily for 7 days; format: functional, organism-based
Rattus norvegicus [29] = test: Effect on food intake in Sprague-Dawley rat at 10 mg/kg/day, po after 8 days; format: functional
Mus musculus [30] = test: Decrease in cholesterol level in wild-type C57BL/6 mouse at 5 mg/kg/day once daily for 7 days; format: functional, organism-based
Rattus norvegicus [31] = test: Increase in hepatic LDLR mRNA level in thyroidectomized Sprague-Dawley rat at 5 mg/kg after 24 hrs by RT-PCR relative to control; format: functional
Summary of the method: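 Male thyroidectomized SD rats given 5 mg/kg, with a parallel T₃ arm at 0.5 mg/kg. Hepatic LDLR mRNA quantified by quantitative real-time PCR.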

Mus musculus [32] = test: Effect on hepatic LDLR mRNA level in diet-induced obese C57BL/6 mouse at 10 mg/kg, po after 8 hrs by RT-PCR; format: functional; summary of the method: as §4
Rattus norvegicus [33] = test: Effect on food intake in Sprague-Dawley rat at 1 mg/kg/day, po after 8 days; format: functional
Rattus norvegicus [34] = test: Effect on plasma fatty acid level in Sprague-Dawley rat at 10 mg/kg/day, po after 8 days; format: functional
Mus musculus [35] = test: Decrease in cholesterol level in wild-type C57BL/6 mouse at 0.5 mg/kg/day once daily for 7 days; format: functional, organism-based
Rattus norvegicus [36] = test: Toxicity in Sprague-Dawley rat assessed as suppression of thyroid hormone axis measured by decrease in free 3,5,3',5'-tetraiodo-L-thyronine level at 30 mg/kg, po after 7 weeks; format: organism-based; parameters: dose 30 mg/kg, route oral; conditions: in vivo, 1176 h; summary of the method: as §5
[37] = biological target: Thyroid hormone receptor beta (Homo sapiens, UniProt P10828); test: Displacement of [125I]T3 from recombinant thyroid hormone receptor beta expressed in sf9 cells by scintillation proximity assay
Thyroid hormone receptor beta, sequence (P10828 whole entry): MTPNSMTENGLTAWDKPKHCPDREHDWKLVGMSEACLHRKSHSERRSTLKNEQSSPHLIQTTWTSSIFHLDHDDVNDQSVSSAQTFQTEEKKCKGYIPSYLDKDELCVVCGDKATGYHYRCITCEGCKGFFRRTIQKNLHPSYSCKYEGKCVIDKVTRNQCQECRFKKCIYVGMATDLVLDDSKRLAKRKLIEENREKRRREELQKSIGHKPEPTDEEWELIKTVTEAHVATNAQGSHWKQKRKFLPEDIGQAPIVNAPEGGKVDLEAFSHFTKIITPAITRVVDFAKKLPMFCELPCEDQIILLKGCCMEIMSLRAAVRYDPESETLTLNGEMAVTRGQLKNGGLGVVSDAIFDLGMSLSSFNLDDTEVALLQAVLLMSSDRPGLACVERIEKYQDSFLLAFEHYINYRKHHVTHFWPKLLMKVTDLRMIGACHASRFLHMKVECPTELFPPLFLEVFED

Rattus norvegicus [38] = test: Effect on plasma insulin level in Sprague-Dawley rat at 1 mg/kg/day, po after 8 days; format: functional
Rattus norvegicus [39] = test: Effect on plasma fatty acid level in Sprague-Dawley rat at 1 mg/kg/day, po after 8 days; format: functional
Rattus norvegicus [40] = test: Effect on plasma insulin level in Sprague-Dawley rat at 50 mg/kg/day, po after 8 days; format: functional
Mus musculus [41] = test: Effect on hepatic LDLR mRNA level in LDLR deficient C57BL/6 mouse at 5 mg/kg/day once daily for 7 days; format: functional
Rattus norvegicus [42] = test: Effect on fasting blood glucose level in Sprague-Dawley rat at 50 mg/kg/day, po after 8 days by oral glucose tolerance test; format: functional
Mus musculus [43] = test: Reduction in plasma cholesterol level in po dosed diet-induced obese C57BL/6 mouse after 2 weeks; format: functional; parameters: scale not given: the % may be the effect or the level left; summary of the method: as §3
Rattus norvegicus [44] = test: Effect on food intake in Sprague-Dawley rat at 50 mg/kg/day, po after 8 days; format: functional
Mus musculus [45] = test: Decrease in plasma triglyceride level in diet-induced obese C57BL/6 mouse at 3 mg/kg/day, po after 14 days; format: functional; parameters: scale not given: the % may be the effect or the level left; summary of the method: as §6
Mus musculus [46] = test: Decrease in liver triglyceride level in diet-induced obese C57BL/6 mouse at 3 mg/kg/day, po after 14 days; format: functional; parameters: scale not given: the % may be the effect or the level left; summary of the method: as §6
Rattus norvegicus [47] = test: Effect on body weight in Sprague-Dawley rat at 50 mg/kg/day, po after 8 days; format: functional
Mus musculus [48] = test: Decrease in liver triglyceride level in po dosed diet-induced obese C57BL/6 mouse after 14 days; format: functional; parameters: scale not given: the % may be the effect or the level left; summary of the method: as §6

Cc1cc(OCP2(=O)OCC[C@@H](c3cccc(Cl)c3)O2)cc(C)c1Cc1ccc(O)c(C(C)C)c1 (stereo not given in full) [MB07811]
Km (CYP3A): 18.8 µM
Vmax [1]: 2.74 nmol/min/mg
Activity (Rattus norvegicus [2]): Active
Activity (Rattus norvegicus [3]): tde
Cmax (Hepatocyte): 1.03 nmol
Activity (Mus musculus [4]): inactive
Activity (Rattus norvegicus [5]): Active
Activity (Mus musculus [6]): 51%
Activity (Rattus norvegicus [7]): tde
Activity (Rattus norvegicus [8]): 0.524 mM
fold change (FC) (Mus musculus [9]): 1.23
ED50 (Rattus norvegicus [10]): 0.4 mg/kg
Activity [11]: Not Active
Activity (Rattus norvegicus [12]): tde
Ki [13]: 12.5 µM
Activity (Rattus norvegicus [14]): 37.9 g
Activity (Rattus norvegicus [15]): 11.8 mg/dL
Activity (Rattus norvegicus [16]): 0.342 ng/mL
Vd [17]: 14.8 L/kg
clearance [18]: 193 mL/min/kg
Activity (Mus musculus [19]): Active
Activity (Rattus norvegicus [20]): Active
Activity (Rattus norvegicus [21]): tde
Activity (Rattus norvegicus [22]): 42.8 g
Activity (Mus musculus [23]): -31.8%
Activity (Mus musculus [24]): 3%
Activity (Mus musculus [25]): 42%
Activity (Rattus norvegicus [26]): 9 mg/dL
Activity (Mus musculus [27]): 40%
Activity (Mus musculus [28]): inactive
Activity (Rattus norvegicus [29]): 14.6%
Activity (Mus musculus [30]): Active
fold change (FC) (Rattus norvegicus [31]): 21.063
fold change (FC) (Mus musculus [32]): 2.01
Activity (Rattus norvegicus [33]): 15.1%
Activity (Rattus norvegicus [34]): 0.541 mM
Activity (Mus musculus [35]): Active
Activity (Rattus norvegicus [36]): Active
Ki [37]: 14.6 µM
Activity (Rattus norvegicus [38]): 0.424 ng/mL
Activity (Rattus norvegicus [39]): 0.454 mM
Activity (Rattus norvegicus [40]): 0.402 ng/mL
Activity (Mus musculus [41]): -10.8%
Activity (Rattus norvegicus [42]): -0.5 mg/dL
Activity (Mus musculus [43]): 61%
Activity (Rattus norvegicus [44]): 15.6%
Activity (Mus musculus [45]): 38%
Activity (Mus musculus [46]): 69%
Activity (Rattus norvegicus [47]): 49.3 g
Activity (Mus musculus [48]): 42%
